IC50 data for 30 molecules are collected here from ChEMBL document CHEMBL1152730, “Non-peptidic substrate-mimetic inhibitors of Akt as potential anti-cancer agents” (Bioorg Med Chem, 2009).

Numbered stars: 1 amine (or outer) side, 2 acyl side, 3 side chain; on linkers, the order of the positions; unused ones are H or OH. Square brackets hold non-standard residues; d marks the D form. Peptide text beside a SMILES is read from it. * marks the point of attachment. X2 = O=C(c1ccc(N[*:1])cc1-c1cccc2ccccc12)[*:2]; X1 = O=C(c1ccc(N[*:1])c(-c2ccccc2)c1)[*:2]; X3 = O=C(c1ccc(N[*:1])cc1-c1ccccc1)[*:2]; X4 = Cc1cc(C(=O)[*:2])ccc1N[*:1]; NHBn = c1ccc(CN*)cc1

Sequence of RAC-alpha serine/threonine-protein kinase (P31749 whole entry): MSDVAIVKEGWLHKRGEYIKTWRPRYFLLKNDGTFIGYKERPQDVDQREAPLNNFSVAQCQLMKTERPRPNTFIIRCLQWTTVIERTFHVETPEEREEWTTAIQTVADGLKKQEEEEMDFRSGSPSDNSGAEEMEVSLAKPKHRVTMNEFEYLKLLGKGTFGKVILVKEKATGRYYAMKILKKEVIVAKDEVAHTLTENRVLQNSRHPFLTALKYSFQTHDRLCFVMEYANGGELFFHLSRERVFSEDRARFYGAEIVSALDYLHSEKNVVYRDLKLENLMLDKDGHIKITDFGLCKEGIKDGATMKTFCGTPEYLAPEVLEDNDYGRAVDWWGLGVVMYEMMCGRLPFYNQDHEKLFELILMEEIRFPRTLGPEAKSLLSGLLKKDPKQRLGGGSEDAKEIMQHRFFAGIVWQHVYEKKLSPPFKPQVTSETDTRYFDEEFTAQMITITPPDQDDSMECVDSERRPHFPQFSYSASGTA

The test addresses RAC-alpha serine/threonine-protein kinase (Homo sapiens, UniProt P31749). The test is described as follows: Inhibition of Akt1 by fluorescence polarization assay. The essentials:
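Substrate 100 nM 5FAM-labelled GSK3-derived peptide, ATP 5 μM, inhibitor added from DMSO stock. Incubated 1 h at room temperature, then quenched with IMAP binding solution. Phosphorylation read by fluorescence polarization; IC50 determined.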
On the technique in general: Polarisation of emitted light reports the rotation of a fluorescent probe.
Broadly, the IC50 is the concentration needed to halve the response being measured. With `N=C(N)NCCNc1ccc(C(=O)Nc2ccc(N(Cc3ccccc3)Cc3ccccc3)cc2)cc1-c1ccccc1`, the midpoint of inhibition, the IC50, lay at 84 µM.

Molecule `NC(N)=NCC(=O)Nc1ccc(-c2cc3cc(N(Cc4ccccc4)Cc4ccccc4)ccc3[nH]2)cc1` returned an IC50 of 126 µM.

The molecule `N=C(N)NCCNc1ccc(C(=O)Nc2ccc(N(Cc3ccc4ccccc4c3)Cc3ccc4ccccc4c3)cc2)cc1-c1ccccc1` had an IC50 of 23 µM. `N=C(N)NCCNc1ccc(C(=O)Nc2ccc(N(Cc3ccccc3)Cc3ccccc3)cc2)cc1-c1ccc2ccccc2c1` registered a half-maximal inhibitory concentration (IC50) of 44 µM.

The molecule `Cc1ccc(CN(Cc2ccc(C)cc2)c2ccc(NC(=O)c3ccc(NCCNC(=N)N)c(-c4ccccc4)c3)cc2)cc1` gave a concentration for half-maximal inhibition (IC50) of 215 µM.

`CC(C)c1ccc(CN(Cc2ccc(C(C)C)cc2)c2ccc(NC(=O)c3ccc(NCCNC(=N)N)c(-c4ccc5ccccc5c4)c3)cc2)cc1` registered an IC50 of 38 µM. As for `CC(=O)N[C@@H](CCCNC(=N)N)C(=O)Nc1ccc(C(=O)N[C@H](C(=O)N[C@@H](Cc2ccccc2)C(=O)NCc2ccccc2)C(C)C)cc1-c1ccccc1`, the IC50 was 288 µM. As for `CC(=O)Nc1ccc(-c2cc(C(=O)Nc3ccc(N(Cc4ccccc4)Cc4ccccc4)cc3)ccc2NCCNC(=N)N)cc1`, the figure is 253 µM; as for `CC(=O)N[C@@H](CCCNC(=N)N)C(=O)Nc1ccc(C(=O)N[C@H](C(=O)N[C@@H](Cc2ccccc2)C(=O)NCc2ccccc2)C(C)C)c(-c2ccccc2)c1`, 173 µM; as for `Cc1cccc(CN(Cc2cccc(C)c2)c2ccc(NC(=O)c3ccc(NCCNC(=N)N)c(-c4ccccc4)c3)cc2)c1`, 152 µM. `N#Cc1ccc(CN(Cc2ccc(C#N)cc2)c2ccc(NC(=O)c3ccc(NCCNC(=N)N)c(-c4ccccc4)c3)cc2)cc1` came in with an IC50 of 19 µM. Under `N#Cc1ccc(CN(Cc2ccc(C#N)cc2)c2ccc(NC(=O)c3ccc(NC(=O)CNC(=N)N)c(-c4ccc5ccccc5c4)c3)cc2)cc1` stands 12 µM; under `CC(=O)N[C@@H](CCCNC(=N)N)C(=O)Nc1ccc(C(=O)Nc2ccc3c(=O)n(Cc4ccccc4)c(=O)n(Cc4ccccc4)c3c2)cc1`, 112 µM. `CC(C)c1ccc(CN(Cc2ccc(C(C)C)cc2)c2ccc(NC(=O)c3ccc(NC(=O)CNC(=N)N)c(-c4ccc5ccccc5c4)c3)cc2)cc1` gave an IC50 of 17 µM. Turning to `CC(=O)NCC(=O)N[C@@H](CCCNC(=N)N)C(=O)N1CCC[C@H]1C(=O)N[C@@H](CCCNC(=N)N)C(=O)Nc1ccc(C(=O)N[C@H](C(=O)N[C@@H](Cc2ccccc2)C(=O)NCc2ccccc2)C(C)C)c(-c2cccc3ccccc23)c1` (Ac-GRPR[X2]VF-NHBn), the IC50 came to 78 µM. Under `CC(=O)NCC(=O)N[C@@H](CCCNC(=N)N)C(=O)N1CCC[C@H]1C(=O)N[C@@H](CCCNC(=N)N)C(=O)Nc1ccc(C(=O)N[C@H](C(=O)N[C@@H](Cc2ccccc2)C(=O)NCc2ccccc2)C(C)C)cc1C` (Ac-GRPR[X4]VF-NHBn) stands 50 µM; under `CC(C)c1ccc(-c2cc(C(=O)Nc3ccc(N(Cc4ccccc4)Cc4ccccc4)cc3)ccc2NCCNC(=N)N)cc1`, 52 µM; under `N#Cc1ccc(-c2cc(C(=O)Nc3ccc(N(Cc4ccccc4)Cc4ccccc4)cc3)ccc2NCCNC(=N)N)cc1`, 78 µM. As for `CC(=O)NCC(=O)N[C@@H](CCCNC(=N)N)C(=O)N1CCC[C@H]1C(=O)N[C@@H](CCCNC(=N)N)C(=O)Nc1ccc(C(=O)N[C@H](C(=O)N[C@@H](Cc2ccccc2)C(=O)NCc2ccccc2)C(C)C)c(-c2ccccc2)c1` (Ac-GRPR[X3]VF-NHBn), the figure is 16 µM; as for `N#Cc1ccc(CN(Cc2ccc(C#N)cc2)c2ccc3[nH]c(-c4ccc(NC(=O)CN=C(N)N)cc4)cc3c2)cc1`, 32 µM.

The molecule `COC(=O)c1ccc(-c2cc(C(=O)Nc3ccc(N(Cc4ccccc4)Cc4ccccc4)cc3)ccc2NCCNC(=N)N)cc1` showed an IC50 of 158 µM. Consider `N=C(N)NCCNc1ccc(C(=O)Nc2ccc(N(Cc3cccc4ccccc34)Cc3cccc4ccccc34)cc2)cc1-c1ccccc1`, for which the IC50 came to 43 µM. As to `N=C(N)NCCNc1ccc(C(=O)Nc2ccc(N(Cc3ccc(F)cc3)Cc3ccc(F)cc3)cc2)cc1-c1ccccc1`, it took 55 µM to reach half-maximal inhibition (IC50). Molecule `CC(=O)N[C@@H](CCCNC(=N)N)C(=O)Nc1ccc(C(=O)Nc2ccc3c(c2)c(=O)n(Cc2ccccc2)c(=O)n3Cc2ccccc2)cc1` registered an IC50 of 232 µM. For the molecule `N=C(N)NCCNc1ccc(C(=O)Nc2ccc(N(Cc3ccc(-c4ccccc4)cc3)Cc3ccc(-c4ccccc4)cc3)cc2)cc1-c1ccccc1`, the midpoint of inhibition, the IC50, lay at 84 µM. `CC(C)c1ccc(CN(Cc2ccc(C(C)C)cc2)c2ccc(NC(=O)c3ccc(NCCNC(=N)N)c(-c4ccccc4)c3)cc2)cc1` registered an IC50 of 28 µM. Under `CC(=O)NCC(=O)N[C@@H](CCCNC(=N)N)C(=O)N1CCC[C@H]1C(=O)N[C@@H](CCCNC(=N)N)C(=O)Nc1ccc(C(=O)N[C@H](C(=O)N[C@@H](Cc2ccccc2)C(=O)NCc2ccccc2)C(C)C)cc1-c1ccccc1` (Ac-GRPR[X1]VF-NHBn) stands over 500 µM; under `N=C(N)NCCNc1ccc(C(=O)Nc2ccc(N(Cc3ccccc3)Cc3ccccc3)cc2)cc1-c1ccc(-c2ccccc2)cc1`, 83 µM; under `N#Cc1ccc(CN(Cc2ccc(C#N)cc2)c2ccc(NC(=O)c3ccc(NCCNC(=N)N)c(-c4ccc5ccccc5c4)c3)cc2)cc1`, 17 µM. In turn, `N=C(N)NCCNc1ccc(C(=O)Nc2ccc(N(Cc3ccccc3)Cc3ccccc3)cc2)cc1` returned an IC50 of 96 µM.
